Tests used:
Assay type in all cases: functional, cell-based
HT-29 = assay: Cytotoxicity against human HT-29 cells after 72 hrs by methylene blue dye assay; conditions: HT-29, 72 h
How it was run: (§1)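 Log-phase cells seeded at 5000 cells/mL/well in 24-well plates, exposed to a range of compound concentrations for 72 h. Growth read by methylene blue dye staining. IC50 (50% growth inhibition versus untreated control) read graphically; mean ± standard deviation of three independent replicates. IC50 above 10 µM taken as non-cytotoxic. Etoposide and cisplatin served as positive controls.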

[1] = Cytotoxicity against human HONE1 cells after 72 hrs by methylene blue dye assay; conditions: HONE1, 72 h; how it was run: as §1
KB = assay: Cytotoxicity against human KB cells after 72 hrs by methylene blue dye assay; how it was run: as §1

Structure (SMILES) | IC50 (HT-29) | IC50 [1] | IC50 (KB)
CC1=CCC[C@H]2[C@@]1(C)[C@@H](OC(=O)c1ccccc1)[C@H](O)[C@]1(C)O[C@@]3(COC(=O)C3)C[C@H](OC(=O)c3cccnc3)[C@]21C [SCUTEHENANINE B] | 5 µM | 3.5 µM | 4.7 µM
COc1cc([C@@H]2c3cc4c(cc3[C@@H](O[C@@H]3O[C@@H]5CO[C@@H](C)O[C@H]5[C@H](O)[C@H]3O)[C@H]3COC(=O)[C@H]23)OCO4)cc(OC)c1O [ETOPOSIDE] | 2.3 µM | 1.2 µM | 1.3 µM
CC(=O)O[C@H]1[C@H](OC(=O)c2cccnc2)[C@](C)(O)[C@](C)(/C=C/C2=CC(=O)OC2)[C@H]2CCC=C(C)[C@]12C [6-O-ACETYLSCUTEHENANINE A] | 5.2 µM | 3.7 µM | 3.2 µM
CC1=CCC[C@H]2[C@@]1(C)[C@@H](OC(=O)c1cccnc1)[C@H](OC(=O)c1ccccc1)[C@](C)(O)[C@]2(C)[C@H]1CC2=C(O1)C(=O)OC2 [SCUTEHENANINE D] | 6.4 µM | 4.1 µM | 2.8 µM
CC1=CCC[C@H]2[C@@]1(C)[C@@H](OC(=O)C(=O)C(C)C)[C@H](OC(=O)c1cccnc1)[C@](C)(O)[C@]2(C)/C=C/C1=CC(=O)OC1 | 5.5 µM | 4 µM | 4.2 µM
CC1=CCC[C@H]2[C@@]1(C)[C@@H](O)[C@H](OC(=O)c1cccnc1)[C@](C)(O)[C@]2(C)/C=C/C1=CC(=O)OC1 [SCUTEHENANINE A] | 5.8 µM | 3.1 µM | 4.5 µM
C=C1CCC[C@H]2[C@@]1(C)[C@@H](OC(=O)c1ccccc1)[C@H](O)[C@]1(C)O[C@@]3(COC(=O)C3)C[C@H](OC(=O)c3cccnc3)[C@]21C [SCUTEHENANINE C] | 5.3 µM | 3.4 µM | 2.9 µM
